Experimental data published in ChEMBL document CHEMBL4689842, “EUbOPEN Chemogenomics Library wave 1” (2021).
“And” between values parts separate entries of the source, which are not always exact repeats. Identical values can stand only once.

Test system: HEK-293T
Test: Multiplex assay against HEK293T;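 for Population Tubulin-Different-Phenotype (%): share of the cells with healthy nuclei that show this phenotype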
Assay type: toxicity, cell-based
Details: human
In short: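 Live cells were stained at seeding with Hoechst33342, BioTracker Green Microtubule Cytoskeleton Dye, MitoTracker Red and Annexin V Alexa Fluor 680, then imaged on a CQ1 microscope at 37°C and 5% CO2 after compound addition. CellPathfinder machine-learning gating split cells into Hoechst high-intensity objects or normal cells. Normal cells were split into healthy, pyknosed or fragmented nuclei, and pyknosed cells into mitotic or apoptotic. Tubulin, mitochondrial-mass and membrane-permeability phenotypes are per cents of healthy-nucleus cells.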

[1] = 12 h, 1 µM, compound concentration 1 uM, replicate 1
[2] = 12 h, 1 µM, compound concentration 1 uM, replicate 2
[3] = 12 h, 10 µM, compound concentration 10 uM, replicate 1
[4] = 12 h, 10 µM, compound concentration 10 uM, replicate 2
[5] = 24 h, 1 µM, compound concentration 1 uM, replicate 1
[6] = 24 h, 1 µM, compound concentration 1 uM, replicate 2
[7] = 24 h, 10 µM, compound concentration 10 uM, replicate 1
[8] = 24 h, 10 µM, compound concentration 10 uM, replicate 2

CC(C)CC(=O)Nc1[nH]nc2c1CN(C(=O)C1CCN(C)CC1)C2(C)C [PHA-793887]
Population Apoptotic (%) [1]: 21%
Population Fragmented Nuclei (%) [1]: 10%
Population Healthy Nuclei (%) [1]: 72%
Population Hoechst High Intensity Objects (%) [1]: 8%
Population Membrane Permeable-Phenotype (%) [1]: 5%
Population Mitochondria Different-Phenotype (%) [1]: 4%
Population Mitotic Cells (%) [1]: 78%
Population Normal (%) [1]: 91%
Population Pyknosed Nuclei (%) [1]: 17%
Population Tubulin-Different-Phenotype (%) [1]: 2%
Total Cell Count [1]: 604
Population Apoptotic (%) [2]: 20%
Population Fragmented Nuclei (%) [2]: 9%
Population Healthy Nuclei (%) [2]: 87%
Population Hoechst High Intensity Objects (%) [2]: 2%
Population Membrane Permeable-Phenotype (%) [2]: 1%
Population Mitochondria Different-Phenotype (%) [2]: 6%
Population Mitotic Cells (%) [2]: 80%
Population Normal (%) [2]: 97%
Population Pyknosed Nuclei (%) [2]: 3%
Population Tubulin-Different-Phenotype (%) [2]: 4%
Total Cell Count [2]: 1420
Population Apoptotic (%) [3]: 21%
Population Fragmented Nuclei (%) [3]: 13%
Population Healthy Nuclei (%) [3]: 69%
Population Hoechst High Intensity Objects (%) [3]: 12%
Population Membrane Permeable-Phenotype (%) [3]: 2%
Population Mitochondria Different-Phenotype (%) [3]: 7%
Population Mitotic Cells (%) [3]: 78%
Population Normal (%) [3]: 87%
Population Pyknosed Nuclei (%) [3]: 16%
Population Tubulin-Different-Phenotype (%) [3]: 3%
Total Cell Count [3]: 585
Population Apoptotic (%) [4]: 25%
Population Fragmented Nuclei (%) [4]: 7%
Population Healthy Nuclei (%) [4]: 89%
Population Hoechst High Intensity Objects (%) [4]: 5%
Population Membrane Permeable-Phenotype (%) [4]: 0%
Population Mitotic Cells (%) [4]: 74%
Population Normal (%) [4]: 94%
Population Pyknosed Nuclei (%) [4]: 2%
Population Tubulin-Different-Phenotype (%) [4]: 2%
Total Cell Count [4]: 1190
Population Apoptotic (%) [5]: 27%
Population Fragmented Nuclei (%) [5]: 9%
Population Healthy Nuclei (%) [5]: 81%
Population Hoechst High Intensity Objects (%) [5]: 4%
Population Membrane Permeable-Phenotype (%) [5]: 7%
Population Mitochondria Different-Phenotype (%) [5]: 3%
Population Mitotic Cells (%) [5]: 72%
Population Normal (%) [5]: 95%
Population Pyknosed Nuclei (%) [5]: 9%
Population Tubulin-Different-Phenotype (%) [5]: 4%
Total Cell Count [5]: 638
Population Apoptotic (%) [6]: 11%
Population Fragmented Nuclei (%) [6]: 23%
Population Healthy Nuclei (%) [6]: 72%
Population Hoechst High Intensity Objects (%) [6]: 3%
Population Membrane Permeable-Phenotype (%) [6]: 2%
Population Mitochondria Different-Phenotype (%) [6]: 2%
Population Mitotic Cells (%) [6]: 88%
Population Normal (%) [6]: 96%
Population Pyknosed Nuclei (%) [6]: 3%
Population Tubulin-Different-Phenotype (%) [6]: 6%
Total Cell Count [6]: 1935
Population Apoptotic (%) [7]: 25%
Population Fragmented Nuclei (%) [7]: 13%
Population Healthy Nuclei (%) [7]: 70%
Population Hoechst High Intensity Objects (%) [7]: 15%
Population Membrane Permeable-Phenotype (%) [7]: 4%
Population Mitochondria Different-Phenotype (%) [7]: 7%
Population Mitotic Cells (%) [7]: 75%
Population Normal (%) [7]: 84%
Population Pyknosed Nuclei (%) [7]: 15%
Population Tubulin-Different-Phenotype (%) [7]: 8%
Total Cell Count [7]: 545
Population Apoptotic (%) [8]: 36%
Population Fragmented Nuclei (%) [8]: 11%
Population Healthy Nuclei (%) [8]: 86%
Population Hoechst High Intensity Objects (%) [8]: 4%
Population Membrane Permeable-Phenotype (%) [8]: 1%
Population Mitotic Cells (%) [8]: 63%
Population Normal (%) [8]: 95%
Population Pyknosed Nuclei (%) [8]: 2%
Population Tubulin-Different-Phenotype (%) [8]: 4%
Total Cell Count [8]: 1297

Cc1cc(NC(=O)c2cccc(S(F)(F)(F)(F)F)c2)cc(-n2ccn3nc(-c4cccnc4)cc23)c1 [BAY-309]
Population Fragmented Nuclei (%) [3]: 16% and 13%
Population Healthy Nuclei (%) [3]: 34% and 63%
Population Hoechst High Intensity Objects (%) [3]: 16% and 9%
Population Membrane Permeable-Phenotype (%) [3]: 25% and 14%
Population Mitochondria Different-Phenotype (%) [3]: 32% and 12%
Population Mitotic Cells (%) [3]: 34% and 83%
Population Normal (%) [3]: 83% and 90%
Population Pyknosed Nuclei (%) [3]: 48% and 23%
Population Tubulin-Different-Phenotype (%) [3]: 86% and 41%
Total Cell Count [3]: 619 and 653
Population Fragmented Nuclei (%) [4]: 3% and 2%
Population Healthy Nuclei (%) [4]: 87% and 72%
Population Hoechst High Intensity Objects (%) [4]: 2% and 4%
Population Membrane Permeable-Phenotype (%) [4]: 16% and 17%
Population Mitotic Cells (%) [4]: 92% and 54%
Population Normal (%) [4]: 97% and 95%
Population Tubulin-Different-Phenotype (%) [4]: 59% and 98%
Total Cell Count [4]: 1524 and 975
Population Fragmented Nuclei (%) [7]: 19% and 9%
Population Healthy Nuclei (%) [7]: 29% and 77%
Population Hoechst High Intensity Objects (%) [7]: 16% and 7%
Population Membrane Permeable-Phenotype (%) [7]: 10% and 21%
Population Normal (%) [7]: 83% and 92%
Population Tubulin-Different-Phenotype (%) [7]: 85% and 66%
Total Cell Count [7]: 590 and 755
Population Healthy Nuclei (%) [8]: 79% and 66%
Population Hoechst High Intensity Objects (%) [8]: 3% and 6%
Population Mitotic Cells (%) [8]: 94% and 45%
Population Normal (%) [8]: 96% and 93%
Population Tubulin-Different-Phenotype (%) [8]: 67% and 98%
Total Cell Count [8]: 2348 and 996
